Assay results as given in ChEMBL document CHEMBL1681730, “17,20-lyase inhibitors. Part 4: design, synthesis and structure-activity relationships of naphthylmethylimidazole derivatives as novel 17,20-lyase inhibitors” (Bioorg Med Chem, 2011).
pIC50: −log10 of the molar value.

Legend:
[1] = biological target: T1, Steroid 17-alpha-hydroxylase/17,20 lyase (Homo sapiens, UniProt P05093); experiment: Inhibition of 17,20 lyase activity in human
T1 sequence (P05093 whole entry): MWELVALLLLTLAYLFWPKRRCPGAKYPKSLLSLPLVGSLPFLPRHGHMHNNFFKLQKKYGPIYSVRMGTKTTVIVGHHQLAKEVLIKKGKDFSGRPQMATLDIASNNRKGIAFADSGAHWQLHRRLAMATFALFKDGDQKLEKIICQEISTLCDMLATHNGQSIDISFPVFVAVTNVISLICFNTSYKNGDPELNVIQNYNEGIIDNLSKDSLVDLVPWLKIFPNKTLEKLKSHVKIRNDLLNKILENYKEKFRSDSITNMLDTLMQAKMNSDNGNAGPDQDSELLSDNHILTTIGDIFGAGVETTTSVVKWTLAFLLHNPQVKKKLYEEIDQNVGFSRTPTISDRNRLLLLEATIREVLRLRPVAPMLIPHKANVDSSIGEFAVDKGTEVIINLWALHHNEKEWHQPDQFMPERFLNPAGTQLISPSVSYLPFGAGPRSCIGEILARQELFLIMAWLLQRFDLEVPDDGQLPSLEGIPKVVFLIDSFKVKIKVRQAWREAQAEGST
Outline: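 Recombinant P450c17 (0.5 pmol) with cytochrome b5 (0.5 pmol) and NADPH-P450 reductase (20.8 ng) in 75 mM phosphate pH 7.4 with 1 mM MgCl2. Substrate 10 nM [1,2-3H]-17α-hydroxypregnenolone, 5 mM NADPH, compound 1–1000 nM. Incubated 15 min at 37 °C, ethyl acetate extraction, DHEA separated from substrate by silica TLC (cyclohexane–ethyl acetate 3:2). IC50 taken as 50% reduction in product.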

[2] = biological target: T2, Steroid 17-alpha-hydroxylase/17,20 lyase (Rattus norvegicus, UniProt P11715); experiment: Inhibition of 17,20 lyase activity in Sprague-Dawley rat testicular microsomes; parameters: species or system Testis
T2 sequence (P11715 whole entry): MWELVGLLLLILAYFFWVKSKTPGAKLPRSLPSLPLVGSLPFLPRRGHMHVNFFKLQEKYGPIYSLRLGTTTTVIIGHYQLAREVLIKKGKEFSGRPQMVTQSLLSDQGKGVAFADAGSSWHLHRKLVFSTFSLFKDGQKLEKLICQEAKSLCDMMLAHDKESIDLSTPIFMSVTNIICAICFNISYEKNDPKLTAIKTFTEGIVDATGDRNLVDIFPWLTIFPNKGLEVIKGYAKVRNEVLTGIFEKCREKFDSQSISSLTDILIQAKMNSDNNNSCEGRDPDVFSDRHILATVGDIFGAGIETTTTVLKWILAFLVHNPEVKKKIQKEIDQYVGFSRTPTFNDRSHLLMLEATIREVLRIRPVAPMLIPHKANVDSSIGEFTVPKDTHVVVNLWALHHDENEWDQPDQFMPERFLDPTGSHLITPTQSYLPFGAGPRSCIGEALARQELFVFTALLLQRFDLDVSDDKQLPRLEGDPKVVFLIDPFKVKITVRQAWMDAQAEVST
Outline: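 Testicular microsomes from 13-week-old male SD rats (7 µg protein) in 75 mM phosphate buffer, pH 7.4, with 10 nM [1,2-3H]-17α-hydroxyprogesterone, 5 mM NADPH, and 1–1000 nM test compound (all final). Compounds were diluted in DMF and then in water. Incubation ran 15 min at 37 °C and was stopped with ethyl acetate. IC50 is the concentration that halves product formation.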

[3] = biological target: Cytochrome P450 3A4 (Homo sapiens, UniProt P08684); experiment: Inhibition of human CYP3A4; assay type: ADME
Cytochrome P450 3A4, sequence (P08684 whole entry): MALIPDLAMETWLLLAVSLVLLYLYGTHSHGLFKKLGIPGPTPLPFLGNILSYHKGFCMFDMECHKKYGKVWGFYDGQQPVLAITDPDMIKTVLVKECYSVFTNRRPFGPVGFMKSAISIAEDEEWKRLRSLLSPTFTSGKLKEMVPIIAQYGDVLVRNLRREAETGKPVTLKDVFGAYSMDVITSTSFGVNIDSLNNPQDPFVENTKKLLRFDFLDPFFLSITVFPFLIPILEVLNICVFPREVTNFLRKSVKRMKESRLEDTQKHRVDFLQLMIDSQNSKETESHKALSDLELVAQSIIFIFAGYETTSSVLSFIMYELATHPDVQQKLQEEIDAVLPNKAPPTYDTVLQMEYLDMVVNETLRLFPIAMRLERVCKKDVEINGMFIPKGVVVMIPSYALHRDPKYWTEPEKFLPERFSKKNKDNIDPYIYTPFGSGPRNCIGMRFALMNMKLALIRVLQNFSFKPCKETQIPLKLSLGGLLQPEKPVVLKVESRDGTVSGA

[4] = biological target: T3, Cytochrome P450c11B3 (Rattus norvegicus, UniProt Q64546); experiment: Inhibition of 11-hydroxylase activity in Sprague-Dawley rat adrenal gland; assay type: tissue-based
T3 sequence (Q64546 whole entry): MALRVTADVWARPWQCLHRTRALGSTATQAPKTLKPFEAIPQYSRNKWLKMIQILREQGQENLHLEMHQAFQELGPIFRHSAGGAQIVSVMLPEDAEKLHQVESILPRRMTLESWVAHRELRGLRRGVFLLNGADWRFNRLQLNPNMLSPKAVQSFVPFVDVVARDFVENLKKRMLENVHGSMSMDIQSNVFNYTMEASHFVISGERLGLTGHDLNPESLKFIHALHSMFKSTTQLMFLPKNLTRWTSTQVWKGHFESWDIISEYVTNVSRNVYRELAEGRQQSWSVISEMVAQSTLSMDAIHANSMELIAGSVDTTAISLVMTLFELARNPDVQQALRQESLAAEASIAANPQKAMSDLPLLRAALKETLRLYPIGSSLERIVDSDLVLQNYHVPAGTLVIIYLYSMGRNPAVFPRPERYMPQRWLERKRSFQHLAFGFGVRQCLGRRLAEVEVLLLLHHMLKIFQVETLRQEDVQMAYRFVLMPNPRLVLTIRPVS
Outline: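 Mitochondrial fraction from SD rat adrenal glands, 4 µg protein, in 200 mM mannitol, 4.5 mM HEPES, 2.3 mM K phosphate pH 7.4, 0.1 mM EDTA, 0.03% BSA, 4.5 mM NADPH, 11 mM CaCl2. Substrate 10 nM [1,2-3H]-11-deoxycortisol. Test compound 1–1000 nM, diluted in DMF. Incubated 30 min at 37 °C, stopped with ethyl acetate. Final concentrations.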

[5] = tested on: Cynomolgus monkey; experiment: Antiandrogenic activity in cynomolgus monkey assessed as reduction serum testosterone level at 1 mg/kg, po at 4 hrs (reference value: 89.1 +/- 15.6%); assay type: functional, Macaca fascicularis; parameters: scale not given: the % may be the effect or the level left
[6] = tested on: Cynomolgus monkey; experiment: Antiandrogenic activity in cynomolgus monkey assessed as reduction serum testosterone level at 1 mg/kg, po at 8 hrs (reference value: 68.5 +/- 27.3%); assay type: functional, Macaca fascicularis; parameters: scale not given: the % may be the effect or the level left
[7] = tested on: Cynomolgus monkey; experiment: Antiandrogenic activity in cynomolgus monkey assessed as reduction serum DHEA level at 1 mg/kg, po at 8 hrs (reference value: 38.5 +/- 18.4%); assay type: functional, Macaca fascicularis; parameters: scale not given: the % may be the effect or the level left
[8] = species: Homo sapiens; experiment: Ratio of IC50 for human CYP3A4 to IC50 for human 17,20-lyase
Outline: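 Two assays. Human 17,20-lyase: recombinant P450c17 (0.5 pmol) with cytochrome b5 and NADPH-P450 reductase, 10 nM [1,2-3H]-17α-hydroxypregnenolone, 5 mM NADPH, 1 mM MgCl2, pH 7.4 phosphate, 1–1000 nM compound, 15 min at 37 °C. DHEA separated by TLC, IC50 calculated. CYP3A4: recombinant enzyme, 100 μM testosterone, NADPH-regenerating system, 30 min at 37 °C, 6-hydroxytestosterone measured by HPLC.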

[9] = tested on: Cynomolgus monkey; experiment: Antiandrogenic activity in cynomolgus monkey assessed as reduction serum DHEA level at 1 mg/kg, po at 4 hrs (reference value: 105.7 +/- 4.2%); assay type: functional, Macaca fascicularis; parameters: scale not given: the % may be the effect or the level left
Outline: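 Adult male cynomolgus monkeys (23 ± 2 °C, 12:12 h light/dark) given a single oral 1 mg/kg dose as a suspension in 0.5% methylcellulose. Serum collected just before dosing and at 4 and 8 h, stored at −30 °C, and assayed by RIA. Values expressed as % of the 0 h level, mean ± SD, n = 3. Dunnett test against vehicle.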

Row | SMILES | pIC50 [1] | pIC50 [3] | pIC50 [4] | Ratio IC50 [8] | pIC50 [2] | Activity [5] | Activity [6] | Activity [7] | Activity [9]
1 | CNC(=O)c1cc2ccc(C(O)(c3c[nH]cn3)C(C)C)cc2cc1C (racemic) | 7.41 | 5.44 |  |  | 7.92 |  |  |  | 
2 | CC(C)C(O)(c1ccc2c3c(ccc2c1)C(=O)NC3)c1c[nH]cn1 (single isomer, unassigned; (-)) | 7.82 | < 5.00 | 7.89 |  |  |  |  |  | 
3 | CCNC(=O)c1ccc2cc(C(O)(c3c[nH]cn3)C(C)C)ccc2c1 (racemic) | 7.34 | 5.24 |  |  | 7.96 |  |  |  | 
4 | COc1ccc2cc([C@](O)(c3c[nH]cn3)C(C)C)ccc2c1 | 7.55 | > 6.00 |  | < 36 | 7.68 |  |  |  | 
5 | CC(C)C(O)(c1ccc2c3c(ccc2c1)C(=O)NC3)c1c[nH]cn1 (racemic) | 7.74 | 5.17 |  |  |  |  |  |  | 
6 | CC(=O)Nc1ccc2cc(C(O)(c3c[nH]cn3)C(C)C)ccc2c1 (racemic) | 7.41 | > 6.00 |  | < 26 | 7.54 |  |  |  | 
7 | COC(=O)c1ccc2cc(C(O)(c3c[nH]cn3)C(C)C)ccc2c1 (racemic) | 7.62 | 5.85 |  | 58 | 7.37 |  |  |  | 
8 | CNC(=O)c1ccc2cc(C(O)(c3c[nH]cn3)C(C)C)ccc2c1C (racemic) | 6.80 | < 5.00 |  |  | 6.70 |  |  |  | 
9 | CC(C)NC(=O)c1ccc2cc(C(O)(c3c[nH]cn3)C(C)C)ccc2c1 (racemic) | 7.12 | 5.03 |  |  | 7.92 |  |  |  | 
10 | CC(C)C(O)(c1ccc2cc3c(cc2c1)CNC3=O)c1c[nH]cn1 (racemic) | 7.44 |  |  |  |  |  |  |  | 
11 | CC(C)[C@@](O)(c1ccc2c3c(ccc2c1)C(=O)N(C)C3)c1cnc[nH]1 | 6.57 | < 5.00 | < 6.00 |  | 6.96 |  |  |  | 
12 | CC(C)C(O)(c1ccc2cc(C(N)=O)ccc2c1)c1c[nH]cn1 (racemic) | 7.52 | 5.43 |  |  | > 8.00 |  |  |  | 
13 | CC(C)C(O)(c1ccc2cc3c(cc2c1)CN(C)C3=O)c1c[nH]cn1 (racemic) | 7.72 | 5.27 |  |  | 7.15 |  |  |  | 
14 | CC(=O)c1ccc2cc(C(O)(c3c[nH]cn3)C(C)C)ccc2c1 (racemic) | 7.55 | 5.85 |  | 50 | 7.85 |  |  |  | 

Now from value to compound, other results behind:

Row | pIC50 [1] | pIC50 [3] | pIC50 [4] | Ratio IC50 [8] | SMILES | pIC50 [2] | Activity [5] | Activity [6] | Activity [7] | Activity [9]
15 |  |  |  | > 1000 | CC(C)[C@](O)(c1ccc2c3c(ccc2c1)C(=O)N(C)C3)c1c[nH]cn1 |  | 13.2% | 9.8% | 7.7% | 16.8%
16 | 6.70 | < 5.00 |  |  | CNC(=O)c1ccc2cc(C(O)(c3cnc[nH]3)C(C)C)ccc2c1Cl (racemic) | 7.04 |  |  |  | 
17 | 7.80 | 5.44 |  | 225 | CNC(=O)c1ccc2cc(C(O)(c3c[nH]cn3)C(C)C)ccc2c1 (racemic) | 8.22 |  |  |  | 
18 | 7.22 | 5.13 | 6.66 |  | CC(C)C(O)(c1ccc2c3c(ccc2c1)C(=O)NC3)c1c[nH]cn1 (stereo in doubt; (+)-27a) | 6.74 |  |  |  | 
19 | 7.42 | 5.47 |  |  | CCCNC(=O)c1ccc2cc(C(O)(c3cnc[nH]3)C(C)C)ccc2c1 (racemic) | 7.89 |  |  |  | 
20 | 7.66 |  |  |  | CC(C)C(O)(c1ccc2c3c(ccc2c1)C(=O)N(C)C3)c1c[nH]cn1 (racemic) |  |  |  |  | 
21 | 7.44 | > 6.00 |  | < 28 | CNC(=O)Nc1ccc2cc(C(O)(c3c[nH]cn3)C(C)C)ccc2c1 (racemic) | 7.96 |  |  |  | 
